Experimental data from publication PMC9521027 (ACS Omega, 2022).
Residue numbers refer to the chain shown, from its start.

What was measured:
[1] = target: T1, URAT1 K393E mutant (Homo sapiens, UniProt Q96S37, K393E); experiment: 14C-uric acid binding assay with membrane protein; settings: 2.5 μg membrane protein, 25 μM 14C-uric acid, 30 min
T1 sequence (Q96S37 1-553 K393E): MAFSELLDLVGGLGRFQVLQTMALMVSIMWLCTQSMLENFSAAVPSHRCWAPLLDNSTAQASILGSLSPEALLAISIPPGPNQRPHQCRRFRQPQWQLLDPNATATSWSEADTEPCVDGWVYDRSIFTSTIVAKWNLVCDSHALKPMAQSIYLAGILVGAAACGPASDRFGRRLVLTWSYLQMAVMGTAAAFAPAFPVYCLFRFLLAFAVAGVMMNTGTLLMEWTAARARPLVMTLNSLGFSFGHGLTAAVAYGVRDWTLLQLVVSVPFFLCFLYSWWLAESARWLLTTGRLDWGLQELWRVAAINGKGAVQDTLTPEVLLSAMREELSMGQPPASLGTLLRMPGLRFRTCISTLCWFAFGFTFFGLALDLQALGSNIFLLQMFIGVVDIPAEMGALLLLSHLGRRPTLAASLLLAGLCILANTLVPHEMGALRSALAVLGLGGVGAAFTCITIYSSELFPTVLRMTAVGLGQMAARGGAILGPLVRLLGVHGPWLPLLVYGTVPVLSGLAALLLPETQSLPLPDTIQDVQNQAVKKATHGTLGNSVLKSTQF
Method in brief: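 Membranes came from HEK293 cells transiently transfected (Lipofectamine 3000) with sequence-confirmed site-directed K393 mutant hURAT1 plasmids; control membranes came from cells transfected with pECFP empty vector. Cells were harvested in ice-cold 25 mM HEPES pH 7.3 with 125 mM sodium gluconate, and membranes were extracted with a kit. Protein was incubated at room temperature, then rapid-filtered, washed with ice-cold DPBS, dissolved in 0.1 M NaOH and scintillation-counted. n = 3, mean ± SD.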

[2] = target: T2, URAT1 WT (Homo sapiens, UniProt Q96S37); experiment: Saturation kinetic experiment of 14C-uric acid uptake; assay type: cell-based; settings: wild-type group
T2 sequence (Q96S37 1-553): T1 sequence (Q96S37 1-553 K393E) with E393K

[3] = target: T1, URAT1 K393E mutant; experiment: 14C-uric acid uptake assay in transfected HEK293 cells; assay type: cell-based; settings: K393E, HEK293 cells
[4] = target: T3, URAT1 K393H mutant (Homo sapiens, UniProt Q96S37, K393H); experiment: Competitive inhibition test of unlabeled uric acid on 14C-uric acid uptake; assay type: cell-based
T3 sequence (Q96S37 1-553 K393H): T1 sequence (Q96S37 1-553 K393E) with E393H

[5] = target: T4, URAT1 K393A mutant (Homo sapiens, UniProt Q96S37, K393A); experiment: 14C-uric acid uptake assay in transfected HEK293 cells; assay type: cell-based; settings: K393A, HEK293 cells
T4 sequence (Q96S37 1-553 K393A): T1 sequence (Q96S37 1-553 K393E) with E393A

[6] = target: T3, URAT1 K393H mutant; experiment: as above; assay type: cell-based; settings: K393H, HEK293 cells
[7] = target: T3, URAT1 K393H mutant; experiment: 14C-uric acid binding assay with membrane protein; settings: 2.5 μg membrane protein, 25 μM 14C-uric acid, 30 min

O=c1[nH]c(=O)c2[nH]c(=O)[nH]c2[nH]1 [uric acid]
14C-uric acid binding compared with WT [1]: significant loss | Vmax [2]: 654.12 µM | 14C-urate transport capacity lost compared with WT [3]: 70–80% | IC50 [4]: 121 ± 5.98 µM | 14C-urate transport capacity lost compared with WT [5]: 70–80% | 14C-uric acid transport capacity compared with WT [6]: slightly reduced | 14C-uric acid binding capacity compared with WT [7]: similar
